Assay results reported in publication PMC4684727 (Antiviral research, 2015).
≈ marks a conversion by molar mass, not a printed value.

How the values were obtained:
[1] = test system: HCV-Cre in Huh7.5.1LoxPGluc cells; assay: HCV-Cre/LoxPGluc cell-based HCV infection qHTS assay; parameters: species or system Hepatitis C virus; conditions: primary screen, luciferase 48 h
Method in brief: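 Huh7.5.1LoxPGluc cells carry a Cre-activated Gaussia luciferase and are kept in DMEM with 10% FBS at 37 °C and 5% CO2. Cells (750/well) were plated overnight, then given test compound and HCV-Cre at ~0.05 m.o.i. Five plates were run: DMSO plus 0.34, 1.7, 8.5 and 42 μM. Luciferase was read at 48 h. Responses were normalized to 10 μM cyclosporin A (100%) and DMSO (0%), and EC50 was fitted by nonlinear regression.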

[2] = test system: human tyrosyl-DNA phosphodiesterase 1; conditions: cited from earlier work; for inhibitory activity of human tyrosyl-DNA phosphodiesterase 1: ref AID 686978
[3] = test system: respiratory syncytial virus (RSV); conditions: ref AID: 2410; cited from earlier work
HIV = conditions: ref AID:651610; cited from earlier work
[4] = test system: ELG1-dependent DNA repair; conditions: PubChem / in-house qHTS cross-activity, AID not given; cited from earlier work
[5] = Rat liver microsomal stability; format: in vitro ADME; conditions: for Microsomal t1/2: rat liver microsomes, 37°C, NADPH
Aqueous solubility = format: physicochemical
HCV life cycle = format: cell-based, Hepatitis C virus; conditions: designated from HCVsc, HCVpp and HCV replicon inhibition (>50% = significant)
HCVsc = assay: HCV single-cycle infection assay; format: cell-based, Hepatitis C virus; conditions: significant = more than 50% decrease
Method in brief: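 Single-round defective HCV particles were made by replicon trans-packaging. These particles infect and replicate but cannot assemble new virions. Luciferase signal was read 48 h after compound treatment, with cyclosporin A as positive control.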

HCVpp-1a = format: cell-based, Hepatitis C virus
[6] = test system: HCV-WT (wild-type HCVcc) in Huh7.5.1 cells; assay: 2-part HCV-WT infection assay with HCV core immunofluorescence staining; format: cell-based, Hepatitis C virus; conditions: for higher potency at part-2 compared to part-1: HCV-WT 2-part infection assay
Method in brief: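 Huh7.5.1 cells (3,000/well) were infected with wild-type J6/JFH1 HCVcc at 0.05 moi, with test compound added at infection in 1:3 serial dilutions from 30 μM (part 1). After 48 h, the media were moved onto fresh Huh7.5.1 cells (part 2) and infected for 48 h. Cells were stained with anti-core 6G7 mAb, an Alexa Fluor 488 secondary and Hoechst, then imaged. Core-positive cell percentages were normalized to DMSO and plotted as concentration-response curves.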

[7] = test system: human M1 muscarinic receptor; conditions: ref AID: 624040; cited from earlier work
D1 dopamine receptor = conditions: ref AID: 504660; cited from earlier work
DNA polymerase ETA = conditions: ref AID 588591; cited from earlier work
[8] = test system: assembly of the perinucleolar compartement; conditions: ref AID 2427; cited from earlier work
Permeability = format: physicochemical
miRNAs = conditions: D4 and its derivatives; ref AID: 2289; cited from earlier work
[9] = test system: posterior segregation family member (pos-1) binding to mex-3-RNA; conditions: ref PubChem AID: 1964; cited from earlier work
[10] = test system: 5′UTR stem-loop driven prion protein mRNA translation in H4 neuroglioblastoma cells; conditions: D4 and its derivatives, ref AID: 1814; cited from earlier work

Work on `CCCCCn1c(=O)[nH]c2cc(C(=O)NCCCN3CCCCC3CC)ccc2c1=O` (centres unmarked) [MLS000948303-01] yielded an EC50 [1] of 7.08 µM.
For `Cc1c(NC(=O)c2cc3c(s2)-c2ccccc2OC3)cccc1[N+](=O)[O-]` [D5], the “inhibitory activity against human TDP1” value ([2]; PubChem / in-house qHTS cross-activity, AID not given) is listed as “showed inhibitory activities”, the “inhibition of RSV” value [3] is listed as “inhibitor” and the “inhibition of HIV” value (HIV) is listed as “inhibitor”. For the same molecule, the “inhibitory activity against ELG1-dependent DNA repair” value [4] was “showed inhibitory activities”.
For `CCCCCn1c(=O)[nH]c2cc(C(=O)NCCN3CCCCC3C)ccc2c1=O` (centres unmarked) [MLS000948325-01], the EC50 [1] was 22.4 µM.
For `CCC1CCCCN1CCCNC(=O)C1CCN(Cc2nc(-c3ccc(Cl)cc3)oc2C)CC1` (centres unmarked) [MLS000913279-01], the EC50 [1] was 1.41 µM.
Molecule `CCCCCn1c(=O)[nH]c2cc(C(=O)NCCCN3CCCCC3)ccc2c1=O` [MLS000086763-01] has an EC50 [1] of 10 µM.
In the case of `COc1ccc(CN2CCC(N(CCc3ccccc3)Cc3ccccc3)CC2)c(OC)c1.O=C(O)C(=O)O` [MLS000662842-01], the “Microsomal t1/2” value [5] is reported as 2.3 m, the “half-life (t1/2) in rat microsomes” value [5] is reported as 2.3 min and the Solubility (Aqueous solubility) is reported as 49.3 µg/mL. For the same molecule, the Life cycle stage (HCV life cycle) was “Assembly/secretion”.
For `N=c1c(C(=O)NCc2ccc3c(c2)OCO3)cc2c(=O)n3ccccc3nc2n1Cc1cccnc1` [MLS000040412-01], the Life cycle stage (HCV life cycle) was “entry inhibitors”, the “inhibition in HCVsc assay” value (HCVsc) was “significant inhibition” and the “inhibition in HCVpp assay” value (HCVpp-1a) was “less than 50%”.
In the case of `Cc1ccccc1-c1nc(CN2CCC(C(=O)NCc3cccnc3)CC2)c(C)o1` [MLS000095186-01], the EC50 [1] is reported as 5.01 µM.
With `CC(NC(=O)c1cc2c(=O)n3ccccc3nc2n(CC2CCCO2)c1=N)c1ccccc1` (centres unmarked) [MLS001217747-01] the Life cycle stage (HCV life cycle) was “entry inhibitors” and the “inhibition in HCVsc assay” value (HCVsc) was “significant inhibition”.
In the case of `O=C(Nc1ccc(S(=O)(=O)Nc2ccccc2)cc1)c1ccc(CN2CCOCC2)cc1` [MLS000714550], the “inhibition of HCV core-positive cells, part-1 versus part-2” value ([6]; compounds 1:3 dilutions from 30 μM, 48 h per part) is reported as “decreased similarly in both parts”.
With `Cc1ccccc1-c1nc(CN2CCC(C(=O)NCCC3=CCCCC3)CC2)c(C)o1` [MLS000095191-01] the EC50 [1] was 6.31 µM.
In the case of `N#C/C(=C\Nc1ccc2cn[nH]c2c1)c1nc(-c2ccccc2)cs1` [D2], the “inhibitory activity of human tyrosyl-DNA phosphodiesterase 1” value [2] is given as “showed inhibitory activity”.
In the case of `CCOC(=O)c1cc2c(=O)n3ccccc3nc2n(CCCOC)c1=NC(=O)C(C)(C)C` [MLS000879011-01], the Life cycle stage (HCV life cycle) is reported as “entry inhibitors”.
For `CC1CCN(CCCNC(=O)c2ccc3c(=O)n(CCc4ccccc4)c(=O)[nH]c3c2)CC1` [MLS000519916-01], the EC50 [1] was 8.91 µM.
For `Cc1ccccc1-c1nc(CN2CCC(C(=O)NCCCN3CCCC3)CC2)c(C)o1` [MLS000095192-01], the EC50 [1] was 14.1 µM.
For `CCN1CCN(c2ccc(NC(=O)c3cccc(OCc4ccccc4)c3)cc2)CC1` [B5], the “activity against human M1 muscarinic receptor” value [7] is listed as “showed activities” and the “activity against D1 dopamine receptor” value (D1 dopamine receptor) is listed as “showed activities”.
In the case of `CCC1CCCCN1CCCNC(=O)c1ccc2c(=O)n(CCOC)c(=O)[nH]c2c1` (centres unmarked) [MLS000948314-01], the EC50 [1] is reported as > 100 µM.
With `COc1ccc(CCNC(=O)c2cc3c(=O)n4ccccc4nc3n(CCCN3CCOCC3)c2=N)cc1` [MLS001139388-01] the Life cycle stage (HCV life cycle) was “entry inhibitors”.
In the case of `Cn1c(=O)c2c(nc(SCC(=O)NCc3ccc4c(c3)OCO4)n2Cc2ccc(Cl)cc2)n(C)c1=O` [D3], the “inhibition of DNA polymerase ETA” value (DNA polymerase ETA) is listed as “inhibitor” and the “inhibition of assembly of the perinucleolar compartement” value [8] is listed as “inhibited the assembly”.
For `CC1CCCCN1CCCNC(=O)c1ccc2c(=O)n(CCc3ccccc3)c(=O)[nH]c2c1` (centres unmarked) [MLS000519917-01], the EC50 [1] was 3.98 µM.
For `Cc1cc(SCC(=O)c2ccccc2)n2ncc(-c3ccccc3)c2n1` [MLS000763045-01], the “higher potency at part-2 compared to part-1” value [6] was 10–50 fold.
With `O=C(NCCCN1CCCCC1)c1ccc2c(=O)n(CCc3ccccc3)c(=O)[nH]c2c1` [MLS000086784-01] the EC50 [1] was 6.31 µM.
For `CCN1CCN(CCCOc2ccc(-c3ccccc3)cc2)CC1` [MLS000049859-01], the “Microsomal t1/2” value [5] was 7.9 m, the “half-life (t1/2) in rat microsomes” value [5] was 7.9 min and the Permeability (Permeability) was >2183.0 ×10⁻⁶ cm/s. For the same molecule, the Solubility (Aqueous solubility) was > 48.0 µg/mL and the Life cycle stage (HCV life cycle) was “Entry”.
In the case of `CCCCCn1c(=O)[nH]c2cc(C(=O)NCCCN3CCC(C)CC3)ccc2c1=O` [MLS000876570-01], the EC50 [1] is reported as 4.47 µM, the “Microsomal t1/2” value [5] is reported as > 30.0 m and the “half-life (t1/2) in rat microsomes” value [5] is reported as “greater than 30 min”. The Permeability (Permeability) was < 30.9 ×10⁻⁶ cm/s, the Solubility (Aqueous solubility) was > 59.0 µg/mL and the Life cycle stage (HCV life cycle) was “Entry”.
`Cc1oc(-c2ccc(Cl)cc2)nc1CN1CCC(C(=O)NCCCN2CCCC2=O)CC1` [MLS000878431-01] gave an EC50 [1] of 22.4 µM.
Molecule `Cc1oc(-c2ccc(Cl)cc2)nc1CN1CCCC(C(=O)NCCCN2CCCC2=O)C1` (centres unmarked) [MLS000117605-01] has an EC50 [1] of 11.2 µM.
With `Cc1ccccc1-c1nc(CN2CCC(C(=O)NCC3CCCO3)CC2)c(C)o1` (centres unmarked) [MLS000095190-01] the EC50 [1] was > 100 µM.
In the case of `COc1ccc(CCNC(=O)c2cc3c(=O)n4ccccc4nc3n(C3CCCCC3)c2=N)cc1` [MLS001139315-01], the Life cycle stage (HCV life cycle) is reported as “entry inhibitors”.
For `CCNC(=S)/N=C(\N)Nc1nc(C)c2cc(C)ccc2n1` [D4], the “modulation of miRNAs” value (miRNAs) is listed as “potent modulators”, the “targeting pos-1 binding to mex-3-RNA” value [9] is listed as “targets” and the “activation of 5′UTR stem-loop driven prion protein mRNA translation” value [10] is listed as “activators”.
For `Cc1ccc(C)c2nc(SCC(=O)N3CCCc4ccccc43)c(C#N)cc12` [D7], the “higher potency at part-2 compared to part-1” value [6] was 10–50 fold.
For `CCCCCn1c(=O)[nH]c2cc(C(=O)NC3CCN(Cc4ccccc4)CC3)ccc2c1=O` [MLS000519908-01], the EC50 [1] was > 100 µM.
For `COC(=O)C1=C(c2ccc(-c3ccccc3)c(F)c2)C[C@@H]2CC[C@H]1N2C(=O)NCc1cccc2ccccc12` [D1], the “inhibitory activity of human tyrosyl-DNA phosphodiesterase 1” value [2] is listed as “showed inhibitory activity”.
For `Cc1ccccc1-c1nc(CN2CCC(C(=O)NCCN3CCOCC3)CC2)c(C)o1` [MLS000913230-01], the EC50 [1] was > 100 µM.
In the case of `Cc1ccccc1-c1nc(CN2CCC(C(=O)NCCCN3CC(C)CC(C)C3)CC2)c(C)o1` (centres unmarked) [MLS000877128-01], the EC50 [1] is reported as 1.26 µM, the Permeability (Permeability) is reported as 489.1 ×10⁻⁶ cm/s and the Solubility (Aqueous solubility) is reported as 53.9 µg/mL (≈ 115 µM). The Life cycle stage (HCV life cycle) was “Entry”.
